Assay [1] is described as follows: SK-BR-3 cell growth inhibitors, pilot screen, 24 h, human (AID 572;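 active = viability at or below 10% of carrier control in both of two separate runs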;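 note: compound exposure lasted between 18 and 24 h rather than exactly 24 h; 100% = carrier-treated control wells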). As to conditions: SK-BR-3 viability, CellTiter-Glo luminescence, at 10 µM, stronger effect = lower value.
Assay [2] can be described thus: HUVEC growth inhibition – cell-based, human, primary screen (AID 575;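 active = viability at or below 30% in both replicate assays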;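 note: 100% = median of untreated cell wells with 0.1% DMSO on each plate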). As to conditions: HUVEC proliferation, CellTiter-Glo luminescence, 72 h; at 10 µM; stronger effect = lower value. A digest of the protocol:
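Test system: primary human umbilical vein endothelial cells. Quantity: 1250 cells/well. Compound: single 10 µM dose, 0.1% DMSO, from 5x medium stock. Timing: 72 h treatment at 37 °C. Detection: ATP-based CellTiter-Glo luminescent read. Benchmarks: vehicle and MePR control wells. Format: 384-well plates coated with collagen.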

Assay [3] can be described thus: growth inhibitors of H69AR lung tumor, primary screen, human, duplicate replicates (AID 580).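 Note: 100% = mean luminescence of untreated wells and 0% = no signal.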 As to conditions: H69AR lung tumor cells viability, ATP luminescence, 72 h; at 10 µM; stronger effect = lower value.
The nature of assay [4]: reversal of MRP1-mediated doxorubicin resistance, pilot screen, H69AR cells, doxorubicin co-treatment (AID 601;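 active = viability loss from added drug above about 55%, and viability with drug at most 40%, in both replicates, limit read from the data, passing the limit was not always enough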). As to conditions: CellTiter-Glo, 72 h, at 10 µM; for differential viability (reversal): stronger effect = higher value.
A short description of assay [5]: 384-well plate pilot, post-Golgi transport modulator project, inhibition of yeast transport mutant growth (AID 636; in the data active = inhibition above about 31%). Particulars: absorbance 615 nm, about 18 h, stronger effect = higher value.
Assay [6] in a line: growth suppression of yeast trafficking mutant, preliminary HTS, modulators of trafficking downstream of Golgi apparatus project, 1536-format plate, OD 615 nm (AID 637; in the data active = inhibition above about 30%). Particulars: yeast transport mutant growth, absorbance 615 nm, 18 h; stronger effect = higher value.
Where [7] appears, read: H69AR cells + 2 uM doxorubicin, measured here: viability with 2 uM doxorubicin, stronger effect = lower value.
Setting [8] is: H69AR cells, compound alone cytotoxicity.

The structures appear in SMILES notation. Activity calls are given as the source filed them.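 Rule for the calls, unless noted: active = viability at or under a set limit in both replicates, limit being median viability minus 3 SD (cut at about 48% in these data, passing the limit was not always enough); inconclusive = at or under the limit in just one replicate; inactive = at or above the limit in both replicates.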

Regarding `COc1ccc(-n2ncc3c(NCc4ccc5c(c4)OCO5)ncnc32)cc1`, the viability in assay [1] is 92.5% (inactive); in assay [2], 49.8% (inactive); in assay [3], 6.44% (active); in assay [4] (setting [7]) it was 17.4%; in assay [4] (setting [8]), 6.44%. Moreover, in assay [4] (H69AR cells + 2 uM doxorubicin), the differential viability (reversal) is -11% (inactive). In addition, the inhibition in assay [5] was -3.55% (inactive); in assay [6], 3.71% (inactive).

As to `COc1ccc(-c2nc(C)sc2CC(=O)O)cc1`, the viability in assay [1] was 100% (inactive); in assay [2], 103% (inactive); in assay [3], 95.8% (inactive); in assay [4] (setting [7]), 93.3%; in assay [4] (setting [8]) it was 95.8%. Besides, in assay [4] (H69AR cells + 2 uM doxorubicin), the differential viability (reversal) is 2.46% (inactive). For the same molecule, the figures for the inhibition in assay [5] and in assay [6] were -2.21% (inactive) and 1.31% (inactive), respectively.

Regarding `CCN(CC)CCOC(=O)c1ccc(NC(=O)COc2cc(=O)n(CC)c3ccccc23)cc1`, the viability in assay [1] was 103% (inactive); in assay [2] it was 98.3% (inactive); in assay [3] it was 109% (inactive); in assay [4] (setting [7]) it was 82.1%; in assay [4] (setting [8]), 109%. Moreover, the differential viability (reversal) in assay [4] (H69AR cells + 2 uM doxorubicin) is 26.6% (inactive). Moreover, the inhibition in assay [5] is -2.86% (inactive); in assay [6], -10% (inactive).

For `O=c1c(O)c(-c2ccc(O)cc2O)oc2cc(O)cc(O)c12`, the viability in assay [1] was 94% (inactive); in assay [2] it was 97.5% (inactive); in assay [3] it was 97.4% (inactive); in assay [4] (setting [7]), 99.6%; in assay [4] (setting [8]) it was 97.4%. Further, the differential viability (reversal) in assay [4] (H69AR cells + 2 uM doxorubicin) was -2.28% (inactive). In addition, the inhibition in assay [5] is -3.77% (inactive); in assay [6], -1.33% (inactive).

Turning to `COc1cc(NC(=O)c2cccs2)cc(OC)c1`, the viability in assay [1] was 72% (inactive); in assay [2] it was 95.4% (inactive); in assay [3], 97.7% (inactive); in assay [4] (setting [7]), 84%; in assay [4] (setting [8]), 97.7%. Besides, in assay [4] (H69AR cells + 2 uM doxorubicin), the differential viability (reversal) was 13.6% (inactive). In addition, the inhibition in assay [5] is -2.97% (inactive); in assay [6], -8.18% (inactive).

Consider `Cc1cccc(N(CC(=O)Nc2ccc(CC#N)cc2)S(C)(=O)=O)c1`, for which the viability is 108% (inactive) in assay [1]; 105% (inactive) in assay [2]; 97% (inactive) in assay [3]; 86.2% in assay [4] (setting [7]); 97% in assay [4] (setting [8]). The differential viability (reversal) in assay [4] (H69AR cells + 2 uM doxorubicin) is 10.8% (inactive). The inhibition is -10.8% (inactive) in assay [5] and 2.74% (inactive) in assay [6].

For the molecule `Cc1cccc(C)c1OCC(=O)Nc1cccc(NC(=O)c2ccco2)c1`, the viability in assay [1] was 97% (inactive); in assay [2], 71.2% (inactive); in assay [3], 84.6% (inactive); in assay [4] (setting [7]) it was 83.1%; in assay [4] (setting [8]), 84.6%. Besides, the differential viability (reversal) in assay [4] (H69AR cells + 2 uM doxorubicin) is 1.53% (inactive). For the same molecule, the inhibition in assay [5] is -3.29% (inactive); in assay [6], -0.16% (inactive).

In the case of `Cc1ccc(N2CCN(CCc3nc4cc(NS(C)(=O)=O)ccc4n3C)CC2)cc1`, the viability was 104% (inactive) in assay [1]; 110% (inactive) in assay [2]; 90.1% (inactive) in assay [3]; 86.4% in assay [4] (setting [7]); 90.1% in assay [4] (setting [8]). Also, the differential viability (reversal) in assay [4] (H69AR cells + 2 uM doxorubicin) is 3.72% (inactive). Further, the inhibition is -6.75% (inactive) in assay [5] and -5.74% (inactive) in assay [6].

As to `Cc1nnc(SCc2ccccc2F)n1NCc1cccs1`, the viability in assay [1] was 100% (inactive); in assay [2] it was 93.6% (inactive); in assay [3], 89% (inactive); in assay [4] (setting [7]), 89.7%; in assay [4] (setting [8]) it was 89%. The differential viability (reversal) in assay [4] (H69AR cells + 2 uM doxorubicin) is -0.635% (inactive). Also, the inhibition in assay [5] was -6.85% (inactive); in assay [6], 5% (inactive).

Turning to `c1ccc(OCc2nc(-c3ccccc3)no2)cc1`, the viability was 98% (inactive) in assay [1]; 92.5% (inactive) in assay [2]; 93.5% (inactive) in assay [3]; 89.9% in assay [4] (setting [7]); 93.5% in assay [4] (setting [8]). Also, the differential viability (reversal) in assay [4] (H69AR cells + 2 uM doxorubicin) is 3.62% (inactive). For the same molecule, the inhibition is 0.14% (inactive) in assay [5] and 29.5% (inactive) in assay [6].

Consider `COc1ccc(/C=N/n2c(SC)nnc2-c2ccccc2)cc1C`, for which the viability in assay [1] was 116% (inactive); in assay [2], 75.5% (inactive); in assay [3], 20.7% (active); in assay [4] (setting [7]), 78.8%; in assay [4] (setting [8]) it was 20.7%. Moreover, the differential viability (reversal) in assay [4] (H69AR cells + 2 uM doxorubicin) was -58.1% (inactive). In addition, the values for the inhibition in assay [5] and in assay [6] were 0.93% (inactive) and 9.27% (inactive), respectively.

With `CC(C)CN(CC(C)C)C(=O)CS(=O)(=O)Cc1ccccc1`, the viability is 87% (inactive) in assay [1]; 98.8% (inactive) in assay [2]; 91.4% (inactive) in assay [3]; 88.2% in assay [4] (setting [7]); 91.4% in assay [4] (setting [8]). Further, the differential viability (reversal) in assay [4] (H69AR cells + 2 uM doxorubicin) was 3.15% (inactive). In addition, the results for the inhibition in assay [5] and in assay [6] were -5.75% (inactive) and 1.13% (inactive), respectively.

Take `CCN(C(=O)c1c(OC)cccc1OC)c1nnc(-c2cccnc2)s1`: the viability in assay [1] is 95% (inactive); in assay [2] it was 87.7% (inactive); in assay [3], 92.7% (inactive); in assay [4] (setting [7]), 90.8%; in assay [4] (setting [8]), 92.7%. Further, the differential viability (reversal) in assay [4] (H69AR cells + 2 uM doxorubicin) is 1.89% (inactive). For the same molecule, the values for the inhibition in assay [5] and in assay [6] were -5.81% (inactive) and -7.82% (inactive), respectively.

For the molecule `CN(C)CCN(Cc1ccccc1)c1ccccn1`, the viability in assay [1] is 100% (inactive); in assay [2], 89.1% (inactive); in assay [3], 101% (inactive); in assay [4] (setting [7]), 92.7%; in assay [4] (setting [8]), 101%. Moreover, the differential viability (reversal) in assay [4] (H69AR cells + 2 uM doxorubicin) is 8.55% (inactive). The inhibition was 3.38% (inactive) in assay [5] and -0.67% (inactive) in assay [6].

Consider `c1cc2c(cc1Nc1nc(-c3ccc4c(c3)OCO4)cs1)OCCO2`, for which the viability in assay [1] was 97% (inactive); in assay [2] it was 72.6% (inactive); in assay [3], 90.5% (inactive); in assay [4] (setting [7]), 99.4%; in assay [4] (setting [8]) it was 90.5%. Moreover, the differential viability (reversal) in assay [4] (H69AR cells + 2 uM doxorubicin) was -8.93% (inactive). In addition, the inhibition is -4.19% (inactive) in assay [5] and -10% (inactive) in assay [6].

Regarding `Cc1cc(Oc2ccc(Cl)cc2)nc(-c2ccccc2O)n1`, the viability in assay [1] is 98% (inactive); in assay [2] it was 84.7% (inactive); in assay [3] it was 93.9% (inactive); in assay [4] (setting [7]), 90.7%; in assay [4] (setting [8]), 93.9%. Moreover, the differential viability (reversal) in assay [4] (H69AR cells + 2 uM doxorubicin) was 3.2% (inactive). Moreover, the results for the inhibition in assay [5] and in assay [6] were 2.73% (inactive) and -7.38% (inactive), respectively.

With `NS(=O)(=O)c1cc2c(cc1Cl)NC(CSCc1ccccc1)=NS2(=O)=O`, the viability in assay [1] is 115% (inactive); in assay [2] it was 89.2% (inactive); in assay [3], 92.6% (inactive); in assay [4] (setting [7]), 89.6%; in assay [4] (setting [8]) it was 92.6%. Also, the differential viability (reversal) in assay [4] (H69AR cells + 2 uM doxorubicin) is 2.97% (inactive). Further, the inhibition in assay [5] was -4.29% (inactive); in assay [6], 0.67% (inactive).

Take `Cc1cc(=O)n(CCO)c(O)c1C#N`: the viability in assay [1] is 81.5% (inactive); in assay [2], 107% (inactive); in assay [3], 95.1% (inactive); in assay [4] (setting [7]) it was 101%; in assay [4] (setting [8]), 95.1%. Besides, in assay [4] (H69AR cells + 2 uM doxorubicin), the differential viability (reversal) was -5.74% (inactive). Further, the inhibition in assay [5] was -3.95% (inactive); in assay [6], 22.8% (inactive).
